Experiments:
Assay type in all cases: functional
[1] = tested on: HL-60(TB); test: Growth inhibition of human HL-60(TB) cells after 48 hrs by sulforhodamine B assay; conditions: HL-60, 48 h
Outline: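 Tested only on compounds active in a three-line prescreen, in the NCI 60-human-tumour-cell-line panel over a 5-log dose range. Values come from dose–response curves as log10 molar GI50, the concentration inhibiting 50% net cell growth. Log10 TGI (total growth inhibition) and log10 LC50 (50% net cell death) were derived too. Mean graph midpoints include insensitive lines at the highest concentration tested.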

[2] = tested on: SW-620; test: Growth inhibition of human SW620 cells after 48 hrs by sulforhodamine B assay; conditions: SW-620, 48 h
Outline: (§1)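 Run in the NCI 60-human-tumour-cell-line panel, tested over a 5-log dose range. Dose–response curves gave three values per cell line, each as a log10 molar concentration: GI50 (50% inhibition of net cell growth), TGI (total inhibition of net growth) and LC50 (50% net cell death). The mean graph midpoint is the arithmetic mean over all lines, with insensitive lines entered at the highest concentration tested.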

[3] = tested on: Malme-3M; test: Growth inhibition of human MALME-3M cells after 48 hrs by sulforhodamine B assay
Outline: (§2)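 NCI 60-human-tumor-cell-line panel, with compounds tested over a 5-log dose range. Values are taken from dose-response curves as log10 molar concentrations: GI50 is 50% net growth inhibition, TGI is total growth inhibition, and LC50 is 50% net cell death.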

[4] = tested on: NCI/ADR-RES; test: Growth inhibition of human NCI/ADR-RES cells after 48 hrs by sulforhodamine B assay; outline: as §2
[5] = tested on: SN12C; test: Growth inhibition of human SN12C cells after 48 hrs by sulforhodamine B assay; outline: as §1
[6] = tested on: SF-539; test: Growth inhibition of human SF539 cells after 48 hrs by sulforhodamine B assay; conditions: SF-539, 48 h; outline: as §2
[7] = tested on: SR; test: Growth inhibition of human SR cells after 48 hrs by sulforhodamine B assay; outline: as §1
[8] = tested on: LOX IMVI; test: Growth inhibition of human LOXIMVI cells after 48 hrs by sulforhodamine B assay; outline: as §2
[9] = tested on: UACC-62; test: Growth inhibition of human UACC62 cells after 48 hrs by sulforhodamine B assay; conditions: UACC-62, 48 h; outline: as §1
[10] = tested on: RXF 393; test: Growth inhibition of human RXF393 cells after 48 hrs by sulforhodamine B assay; conditions: RXF 393, 48 h; outline: as §2
[11] = Growth inhibition of human […] cells after 48 hrs by sulforhodamine B assay; outline: as §2
[12] = tested on: A498; test: Growth inhibition of human A498 cells after 48 hrs by sulforhodamine B assay; conditions: A498, 48 h; outline: as §2
[13] = tested on: CCRF-CEM; test: Growth inhibition of human CCRF-CEM cells after 48 hrs by sulforhodamine B assay; outline: as §2
[14] = tested on: K562; test: Growth inhibition of human K562 cells after 48 hrs by sulforhodamine B assay; conditions: K562, 48 h; outline: as §2
[15] = tested on: SK-MEL-28; test: Growth inhibition of human SK-MEL-28 cells after 48 hrs by sulforhodamine B assay; conditions: SK-MEL-28, 48 h; outline: as §2
[16] = tested on: NCI-H226; test: Growth inhibition of human NCI-H226 cells after 48 hrs by sulforhodamine B assay; conditions: NCI-H226, 48 h; outline: as §2
[17] = tested on: HCT-116; test: Growth inhibition of human HCT116 cells after 48 hrs by sulforhodamine B assay; conditions: HCT-116, 48 h; outline: as §2
[18] = tested on: ACHN; test: Growth inhibition of human ACHN cells after 48 hrs by sulforhodamine B assay
[19] = tested on: SK-MEL-2; test: Growth inhibition of human SK-MEL-2 cells after 48 hrs by sulforhodamine B assay; conditions: SK-MEL-2, 48 h; outline: as §2
[20] = tested on: NCI-H23; test: Growth inhibition of human NCI-H23 cells after 48 hrs by sulforhodamine B assay; conditions: NCI-H23, 48 h; outline: as §2
[21] = tested on: T47D; test: Growth inhibition of human T47D cells after 48 hrs by sulforhodamine B assay; outline: as §1
[22] = tested on: DU-145; test: Growth inhibition of human DU145 cells after 48 hrs by sulforhodamine B assay; conditions: DU-145, 48 h; outline: as §2
[23] = tested on: A549; test: Growth inhibition of human A549 cells after 48 hrs by sulforhodamine B assay; conditions: A549, 48 h; outline: as §2
[24] = tested on: M14; test: Growth inhibition of human M14 cells after 48 hrs by sulforhodamine B assay; conditions: M14, 48 h; outline: as §2
[25] = read-out: pLC50 (the source's name) (converted)

`Nc1cc(N)c2nc(-c3ccccc3)c(Sc3ccc(Cl)c(Cl)c3)nc2c1` showed a GI50 [1] of 7.94 µM, an LC50 [1] of over 100 µM and a TGI ([1]; read-out: pTGI (converted)) of over 100 µM. It also gave a GI50 [2] of 20.9 µM, a CC50 [2, 25] of over 100 µM and a TGI ([2]; read-out: pTGI (converted)) of 83.2 µM. For the same molecule, the GI50 [3] was 19.5 µM, the CC50 [3, 25] was over 100 µM and the TGI ([3]; read-out: pTGI (converted)) was 50.1 µM. The GI50 [4] was 19.1 µM, the CC50 [4, 25] was over 100 µM and the TGI ([4]; read-out: pTGI (converted)) was 60.3 µM. The GI50 [5] was 7.59 µM, the CC50 [5, 25] was 64.6 µM and the TGI ([5]; read-out: pTGI (converted)) was 23.4 µM. For the same molecule, the GI50 [6] was 14.5 µM, the LC50 [6] was over 100 µM and the TGI ([6]; read-out: pTGI (converted)) was 41.7 µM. The GI50 [7] was 4.68 µM, the LC50 (concentration giving 50% net cell death) [7] was over 100 µM and the TGI ([7]; read-out: pTGI (converted)) was 35.5 µM. It also gave a GI50 [8] of 7.41 µM, an LC50 [8] of 72.4 µM and a TGI ([8]; read-out: pTGI (converted)) of 24.5 µM. It also gave a GI50 [9] of 6.76 µM, a CC50 [9, 25] of over 100 µM and a TGI ([9]; read-out: pTGI (converted)) of 42.7 µM. The GI50 [10] was 12.3 µM, the CC50 [10, 25] was 60.3 µM and the TGI ([10]; read-out: pTGI (converted)) was 26.9 µM. It also gave a GI50 [11] of 3.8 µM, an LC50 [11] of over 100 µM and a TGI ([11]; read-out: pTGI (converted)) of 31.6 µM. It also gave a GI50 [12] of 17 µM, a CC50 [12, 25] of 57.5 µM and a TGI ([12]; read-out: pTGI (converted)) of 30.9 µM. It also gave a GI50 [13] of 2.51 µM, an LC50 [13] of over 100 µM and a TGI ([13]; read-out: pTGI (converted)) of over 100 µM. It also gave a GI50 [14] of 15.8 µM, an LC50 [14] of over 100 µM and a TGI ([14]; read-out: pTGI (converted)) of over 100 µM. For the same molecule, the GI50 [15] was 13.8 µM, the CC50 [15, 25] was over 100 µM and the TGI ([15]; read-out: pTGI (converted)) was 57.5 µM. It also gave a GI50 [16] of 3.02 µM, an LC50 [16] of over 100 µM and a TGI ([16]; read-out: pTGI (converted)) of 9.12 µM. For the same molecule, the GI50 [17] was 9.33 µM, the LC50 (concentration causing 50% net cell death) [17] was over 100 µM and the TGI ([17]; read-out: pTGI (converted)) was 47.9 µM. The GI50 [18] was 1.7 µM, the CC50 [18, 25] was 5.62 µM and the TGI ([18]; read-out: pTGI (converted)) was 3.09 µM. The GI50 [19] was 6.17 µM, the CC50 [19, 25] was over 100 µM and the TGI ([19]; read-out: pTGI (converted)) was 30.9 µM. The GI50 [20] was 12.6 µM, the LC50 (50% net cell kill concentration) [20] was 95.5 µM and the TGI ([20]; read-out: pTGI (converted)) was 34.7 µM. For the same molecule, the GI50 [21] was 13.2 µM, the CC50 [21, 25] was over 100 µM and the TGI ([21]; read-out: pTGI (converted)) was over 100 µM. For the same molecule, the GI50 [22] was 1.51 µM, the CC50 [22, 25] was 9.77 µM and the TGI ([22]; read-out: pTGI (converted)) was 3.8 µM. For the same molecule, the GI50 [23] was 13.5 µM, the LC50 [23] was over 100 µM and the TGI ([23]; read-out: pTGI (converted)) was 52.5 µM. The GI50 [24] was 32.4 µM, the CC50 [24, 25] was over 100 µM and the TGI ([24]; read-out: pTGI (converted)) was over 100 µM.

— ChEMBL document CHEMBL1137710, “Synthesis and in vitro antitumor activity of new quinoxaline derivatives” (2009)
